Measurements: ChEMBL document CHEMBL1157586 (Bioorg Med Chem, 2010)
Converted amounts (≈) assume the structure as drawn.

Legend:
Aurora kinase B = Aurora kinase B (Homo sapiens, UniProt Q96GD4); experiment: Inhibition of Aurora B by scintillation proximity assay
[1] = target: Tyrosine-protein kinase JAK2 (Homo sapiens, UniProt O60674); experiment: Inhibition of JAK2 by scintillation proximity assay
[2] = target: Cell division cycle 7-related protein kinase (Homo sapiens, UniProt O00311); experiment: Inhibition of CDC7 by scintillation proximity assay
[3] = Cmax in nu/nu mouse at 10 mg/kg, iv; format: ADME, organism-based; design: dose 10 mg/kg, route intravenous; details: in vivo
Summary of the method: (§1)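 Healthy nude mice given 10 mg/kg iv as the hydrochloride salt in 5% dextrose solution. Six mice in total, three per leg (iv and oral). Saphenous-vein blood taken predose and at 0.083, 0.5, 1, 6 and 24 h after iv dosing. Plasma separated by centrifugation (10,000g, 3 min, 4 °C) and stored at -80 °C until analysis.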

[4] = target: Cyclin-dependent kinase 1/cyclin B1 (Homo sapiens, UniProt P06493); experiment: Inhibition of CDK1/cyclin B; format: protein-complex assay
Cyclin-dependent kinase 1/cyclin B1, sequence (P06493 whole entry): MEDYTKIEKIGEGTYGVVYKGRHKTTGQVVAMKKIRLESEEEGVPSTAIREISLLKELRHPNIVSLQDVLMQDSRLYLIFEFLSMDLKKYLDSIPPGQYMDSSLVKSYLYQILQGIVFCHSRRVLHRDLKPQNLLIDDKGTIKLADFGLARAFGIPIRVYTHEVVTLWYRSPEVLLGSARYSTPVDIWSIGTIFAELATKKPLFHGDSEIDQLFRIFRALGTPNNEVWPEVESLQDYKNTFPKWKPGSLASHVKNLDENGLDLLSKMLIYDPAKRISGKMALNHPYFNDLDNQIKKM
Cyclin-dependent kinase 1/cyclin B1, sequence (P14635 whole entry, further chain): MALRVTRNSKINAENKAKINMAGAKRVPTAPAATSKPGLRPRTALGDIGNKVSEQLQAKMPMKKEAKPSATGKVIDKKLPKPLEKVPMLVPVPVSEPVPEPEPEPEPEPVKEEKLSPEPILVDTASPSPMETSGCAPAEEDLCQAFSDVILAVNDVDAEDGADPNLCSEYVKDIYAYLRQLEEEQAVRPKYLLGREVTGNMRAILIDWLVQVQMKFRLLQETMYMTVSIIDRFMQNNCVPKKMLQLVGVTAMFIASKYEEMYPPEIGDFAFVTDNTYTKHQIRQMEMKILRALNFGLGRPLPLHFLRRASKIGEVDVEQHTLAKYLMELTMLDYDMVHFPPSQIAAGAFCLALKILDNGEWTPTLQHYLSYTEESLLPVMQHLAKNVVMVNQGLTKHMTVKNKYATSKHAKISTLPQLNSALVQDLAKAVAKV

Aurora kinase A = Aurora kinase A (Homo sapiens, UniProt O14965); experiment: Inhibition of Aurora A by scintillation proximity assay
[5] = target: Mitogen-activated protein kinase 14 (Homo sapiens, UniProt Q16539); experiment: Inhibition of p38alpha
[6] = target: Cyclin-dependent kinase 5/CDK5 activator 1 (Homo sapiens, UniProt Q00535); experiment: Inhibition of CDK5/p25 by scintillation proximity assay; format: protein-complex assay
[7] = target: Inhibitor of nuclear factor kappa-B kinase subunit beta (Homo sapiens, UniProt O14920); experiment: Inhibition of IKK2 by scintillation proximity assay
[8] = Plasma protein binding in human by HPLC analysis; format: ADME, cell-free; details: read-out: PPB (converted)
[9] = target: Serine/threonine-protein kinase PLK1 (Homo sapiens, UniProt P53350); experiment: Inhibition of PLK1
Serine/threonine-protein kinase PLK1, sequence (P53350 whole entry): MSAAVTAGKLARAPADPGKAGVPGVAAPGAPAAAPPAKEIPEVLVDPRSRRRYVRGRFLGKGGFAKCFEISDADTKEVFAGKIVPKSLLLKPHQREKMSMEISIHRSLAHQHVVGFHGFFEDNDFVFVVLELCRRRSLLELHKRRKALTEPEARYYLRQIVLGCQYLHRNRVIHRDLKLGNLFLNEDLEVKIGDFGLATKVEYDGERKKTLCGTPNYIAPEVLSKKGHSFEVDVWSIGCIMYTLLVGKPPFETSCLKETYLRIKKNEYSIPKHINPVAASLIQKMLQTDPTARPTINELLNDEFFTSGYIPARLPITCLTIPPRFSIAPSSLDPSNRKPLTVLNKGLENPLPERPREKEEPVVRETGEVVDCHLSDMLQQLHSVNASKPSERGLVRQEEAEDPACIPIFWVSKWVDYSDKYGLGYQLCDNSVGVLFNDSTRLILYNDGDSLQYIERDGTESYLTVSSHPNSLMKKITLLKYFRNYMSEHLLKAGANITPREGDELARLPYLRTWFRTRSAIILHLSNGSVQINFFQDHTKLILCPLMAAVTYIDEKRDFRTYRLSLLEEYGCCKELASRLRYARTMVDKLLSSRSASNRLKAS

[10] = target: RAC-alpha serine/threonine-protein kinase (Homo sapiens, UniProt P31749); experiment: Inhibition of AKT1
RAC-alpha serine/threonine-protein kinase, sequence (P31749 whole entry): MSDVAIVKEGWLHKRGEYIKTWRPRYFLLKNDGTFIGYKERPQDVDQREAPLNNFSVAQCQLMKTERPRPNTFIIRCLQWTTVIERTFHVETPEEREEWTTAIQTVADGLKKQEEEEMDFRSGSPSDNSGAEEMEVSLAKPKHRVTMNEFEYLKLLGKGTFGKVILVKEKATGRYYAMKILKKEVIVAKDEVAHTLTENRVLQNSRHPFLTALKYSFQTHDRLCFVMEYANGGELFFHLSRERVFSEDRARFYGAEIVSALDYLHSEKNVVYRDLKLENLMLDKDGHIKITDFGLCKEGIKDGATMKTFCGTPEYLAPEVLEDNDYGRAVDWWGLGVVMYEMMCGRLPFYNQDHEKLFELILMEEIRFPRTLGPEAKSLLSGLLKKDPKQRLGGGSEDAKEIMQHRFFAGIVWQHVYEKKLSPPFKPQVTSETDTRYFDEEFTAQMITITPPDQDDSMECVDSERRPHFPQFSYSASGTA

[11] = target: cAMP-dependent protein kinase catalytic subunit alpha (Homo sapiens, UniProt P17612); experiment: Inhibition of PKAalpha by scintillation proximity assay
[12] = target: Serine/threonine-protein kinase Chk1 (Homo sapiens, UniProt O14757); experiment: Inhibition of CHK1 by scintillation proximity assay
[13] = target: Vascular endothelial growth factor receptor 3 (Homo sapiens, UniProt P35916); experiment: Inhibition of VEGFR3 by scintillation proximity assay
[14] = target: Cyclin-dependent kinase 7/ cyclin H (Homo sapiens, UniProt P50613); experiment: Inhibition of CDK7/cyclin H by scintillation proximity assay; format: protein-complex assay
[15] = target: Cyclin-dependent kinase 4/cyclin D1 (Homo sapiens, UniProt P11802); experiment: Inhibition of CDK4/cyclin D1 by scintillation proximity assay; format: protein-complex assay
[16] = Solubility at pH 7; format: physicochemical; details: buffer
[17] = target: Fibroblast growth factor receptor 1 (Homo sapiens, UniProt P11362); experiment: Inhibition of FGFR1 by scintillation proximity assay
Fibroblast growth factor receptor 1, sequence (P11362 whole entry): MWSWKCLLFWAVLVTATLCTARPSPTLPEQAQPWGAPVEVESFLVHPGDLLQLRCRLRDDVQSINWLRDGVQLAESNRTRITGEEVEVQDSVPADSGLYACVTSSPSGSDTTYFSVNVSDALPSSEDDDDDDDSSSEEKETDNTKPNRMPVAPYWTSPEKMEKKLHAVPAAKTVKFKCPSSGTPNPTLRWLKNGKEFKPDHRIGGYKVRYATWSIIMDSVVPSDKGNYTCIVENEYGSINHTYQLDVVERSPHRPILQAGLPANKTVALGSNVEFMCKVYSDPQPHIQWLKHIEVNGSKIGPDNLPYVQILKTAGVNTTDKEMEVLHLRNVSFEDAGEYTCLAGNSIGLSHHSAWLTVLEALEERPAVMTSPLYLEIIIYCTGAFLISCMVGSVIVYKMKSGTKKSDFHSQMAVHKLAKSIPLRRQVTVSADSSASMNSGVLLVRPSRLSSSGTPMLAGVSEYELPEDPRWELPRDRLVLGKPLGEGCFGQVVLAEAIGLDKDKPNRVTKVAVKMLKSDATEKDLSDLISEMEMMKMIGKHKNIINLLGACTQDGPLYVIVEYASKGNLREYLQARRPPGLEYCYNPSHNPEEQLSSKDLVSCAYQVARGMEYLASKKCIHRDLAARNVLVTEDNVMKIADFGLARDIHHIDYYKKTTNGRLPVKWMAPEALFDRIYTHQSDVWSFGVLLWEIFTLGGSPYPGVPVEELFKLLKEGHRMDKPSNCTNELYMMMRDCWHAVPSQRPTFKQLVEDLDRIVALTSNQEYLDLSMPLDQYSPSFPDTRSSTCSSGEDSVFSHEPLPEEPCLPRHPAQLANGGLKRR

[18] = target: ALK tyrosine kinase receptor (Homo sapiens, UniProt Q9UM73); experiment: Inhibition of ALK by scintillation proximity assay
[19] = target: High affinity nerve growth factor receptor (Homo sapiens, UniProt P04629); experiment: Inhibition of TRKA
[20] = target: Receptor-type tyrosine-protein kinase FLT3 (Homo sapiens, UniProt P36888); experiment: Inhibition of FLT3 by scintillation proximity assay
Receptor-type tyrosine-protein kinase FLT3, sequence (P36888 whole entry): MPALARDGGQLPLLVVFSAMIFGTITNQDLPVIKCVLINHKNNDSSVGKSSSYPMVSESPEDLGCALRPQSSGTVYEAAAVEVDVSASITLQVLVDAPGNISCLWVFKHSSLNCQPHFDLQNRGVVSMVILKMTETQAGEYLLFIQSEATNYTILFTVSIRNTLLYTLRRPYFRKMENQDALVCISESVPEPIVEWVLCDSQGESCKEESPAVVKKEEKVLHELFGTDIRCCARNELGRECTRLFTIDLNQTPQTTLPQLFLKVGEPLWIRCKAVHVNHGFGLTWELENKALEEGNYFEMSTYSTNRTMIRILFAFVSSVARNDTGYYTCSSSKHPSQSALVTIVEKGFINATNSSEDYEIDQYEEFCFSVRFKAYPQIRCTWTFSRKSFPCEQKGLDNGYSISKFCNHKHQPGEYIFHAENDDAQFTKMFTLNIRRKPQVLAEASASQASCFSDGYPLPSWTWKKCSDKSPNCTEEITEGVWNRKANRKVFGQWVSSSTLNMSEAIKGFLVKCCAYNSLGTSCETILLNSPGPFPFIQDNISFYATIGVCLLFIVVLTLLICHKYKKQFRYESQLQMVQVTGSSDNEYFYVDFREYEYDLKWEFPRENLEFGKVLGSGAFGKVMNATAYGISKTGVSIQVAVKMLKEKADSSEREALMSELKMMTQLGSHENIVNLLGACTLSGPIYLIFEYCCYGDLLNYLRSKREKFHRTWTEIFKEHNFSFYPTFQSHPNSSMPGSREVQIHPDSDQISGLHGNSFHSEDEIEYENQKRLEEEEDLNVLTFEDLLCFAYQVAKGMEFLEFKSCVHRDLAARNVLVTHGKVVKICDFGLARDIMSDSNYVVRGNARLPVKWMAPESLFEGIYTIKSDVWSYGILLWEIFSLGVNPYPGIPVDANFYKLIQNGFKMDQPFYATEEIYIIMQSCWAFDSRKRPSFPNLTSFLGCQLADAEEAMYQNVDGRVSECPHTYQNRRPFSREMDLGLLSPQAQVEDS

[21] = target: MAP kinase-activated protein kinase 2 (Homo sapiens, UniProt P49137); experiment: Inhibition of MAPKAPK2 by scintillation proximity assay
MAP kinase-activated protein kinase 2, sequence (P49137 whole entry): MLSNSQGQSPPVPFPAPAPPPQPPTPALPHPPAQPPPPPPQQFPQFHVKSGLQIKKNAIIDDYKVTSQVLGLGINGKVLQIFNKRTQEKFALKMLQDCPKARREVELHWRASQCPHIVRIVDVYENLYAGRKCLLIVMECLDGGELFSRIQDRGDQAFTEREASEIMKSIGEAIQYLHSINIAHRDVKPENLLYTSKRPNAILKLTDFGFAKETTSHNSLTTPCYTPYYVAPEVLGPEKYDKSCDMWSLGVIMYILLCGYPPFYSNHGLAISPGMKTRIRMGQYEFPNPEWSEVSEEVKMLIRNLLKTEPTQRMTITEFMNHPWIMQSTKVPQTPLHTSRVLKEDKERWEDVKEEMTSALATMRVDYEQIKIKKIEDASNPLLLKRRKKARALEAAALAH

[22] = Clearance in nu/nu mouse at 10 mg/kg, iv; format: ADME, organism-based; design: dose 10 mg/kg, route intravenous; details: in vivo; summary of the method: as §1
[23] = Half life in nu/nu mouse at 10 mg/kg, iv; format: ADME, organism-based; design: dose 10 mg/kg, route intravenous; details: in vivo; summary of the method: as §1
[24] = Solubility in 5% dextrose solution; format: physicochemical
Mus musculus [25] = experiment: Toxicity in BALB/c nu/nu mouse assessed as body weight reduction at 10 to 30 mg/kg, iv QD for 10 consecutive days measured post last dose; format: organism-based; design: dose 10-30 mg/kg, route intravenous; scale not given: the % may be the effect or the level left; details: in vivo
Summary of the method: (§2)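 Tumour-bearing nude mice were dosed iv once daily for 10 consecutive days, with compound dissolved in 5% dextrose; vehicle-treated mice served as controls. Doses were 10, 20 and 30 mg/kg in the A2780 model (starting day 8), and 10 and 20 mg/kg in the HCT-116 and BX-PC3 models. Body weight change was compared with controls, and gross autopsy was performed.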

[26] = Volume of distribution at steady state in nu/nu mouse at 10 mg/kg, iv; format: ADME, organism-based; design: dose 10 mg/kg, route intravenous; details: in vivo, read-out: Vdss
Summary of the method: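 Healthy nude mice received a single 10 mg/kg iv dose as the hydrochloride salt in 5% dextrose; six mice were used in total across the iv and oral legs. Saphenous-vein blood was drawn predose and at 0.083, 0.5, 1, 6 and 24 h. Samples were spun at 10,000g for 3 min at 4 °C, and plasma was stored at −80 °C until analysis.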

[27] = target: Protein kinase C alpha type (Homo sapiens, UniProt P17252); experiment: Inhibition of PKCalpha by scintillation proximity assay
CYP3A4 = CYP3A4 (Homo sapiens, UniProt P08684); experiment: Inhibition of human CYP3A4 assessed as residual activity at 10 uM; format: ADME; details: read-out: Activity
Mus musculus [28] = experiment: Toxicity in BALB/c nu/nu mouse at 10 to 30 mg/kg, iv QD for 10 consecutive days measured post last dose; format: organism-based; design: dose 10-30 mg/kg, route intravenous; details: in vivo; summary of the method: as §2
[29] = target: Serine/threonine-protein kinase PAK 4 (Homo sapiens, UniProt O96013); experiment: Inhibition of PAK4 by scintillation proximity assay
Serine/threonine-protein kinase PAK 4, sequence (O96013 whole entry): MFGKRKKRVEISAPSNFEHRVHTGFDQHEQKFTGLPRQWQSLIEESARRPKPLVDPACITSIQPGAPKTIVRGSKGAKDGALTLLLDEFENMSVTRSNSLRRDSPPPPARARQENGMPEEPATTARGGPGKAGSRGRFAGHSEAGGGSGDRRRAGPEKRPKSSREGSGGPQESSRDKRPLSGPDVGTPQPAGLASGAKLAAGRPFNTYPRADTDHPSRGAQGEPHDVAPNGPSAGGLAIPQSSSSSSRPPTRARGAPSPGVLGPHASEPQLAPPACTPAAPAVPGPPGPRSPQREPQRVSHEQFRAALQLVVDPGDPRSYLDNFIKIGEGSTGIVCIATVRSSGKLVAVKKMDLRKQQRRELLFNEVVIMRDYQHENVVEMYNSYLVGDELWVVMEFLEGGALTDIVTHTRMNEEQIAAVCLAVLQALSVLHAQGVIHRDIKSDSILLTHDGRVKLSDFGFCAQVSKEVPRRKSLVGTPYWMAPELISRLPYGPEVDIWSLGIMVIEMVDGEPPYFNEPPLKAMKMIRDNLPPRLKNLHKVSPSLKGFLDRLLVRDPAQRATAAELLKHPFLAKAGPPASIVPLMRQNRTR

[30] = target: Insulin-like growth factor 1 receptor (Homo sapiens, UniProt P08069); experiment: Inhibition of IGF1R by scintillation proximity assay
[31] = target: Serine/threonine-protein kinase Nek6 (Homo sapiens, UniProt Q9HC98); experiment: Inhibition of NEK6 by scintillation proximity assay
Serine/threonine-protein kinase Nek6, sequence (Q9HC98 whole entry): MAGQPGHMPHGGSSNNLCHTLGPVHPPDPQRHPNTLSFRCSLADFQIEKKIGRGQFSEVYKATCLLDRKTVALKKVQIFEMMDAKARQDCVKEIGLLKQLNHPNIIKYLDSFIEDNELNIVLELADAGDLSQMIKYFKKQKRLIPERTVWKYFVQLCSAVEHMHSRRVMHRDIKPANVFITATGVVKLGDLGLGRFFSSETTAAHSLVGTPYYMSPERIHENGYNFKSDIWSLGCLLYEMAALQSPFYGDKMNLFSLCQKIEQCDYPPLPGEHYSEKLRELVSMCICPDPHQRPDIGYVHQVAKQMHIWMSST

[32] = target: Glycogen synthase kinase-3 beta (Homo sapiens, UniProt P49841); experiment: Inhibition of GSK3-beta by scintillation proximity assay
[33] = AUC in nu/nu mouse at 10 mg/kg, iv; format: ADME, organism-based; design: dose 10 mg/kg, route intravenous; details: plasma; summary of the method: as §1
[34] = Inhibition of PDGFR by scintillation proximity assay
[35] = Inhibition of SULU1 by scintillation proximity assay
[36] = target: Cyclin-dependent kinase 2/cyclin E1 (Homo sapiens, UniProt P24941); experiment: Inhibition of CDK2/cyclin E by scintillation proximity assay; format: protein-complex assay
A2780 [37] = experiment: Cell cycle arrest in human A2780 cells assessed as accumulation at G2/M phase at 3 uM after 24 hrs by FACS analysis; format: functional
Summary of the method: (§3)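 A2780 cells (ECACC) seeded at 25000 cells/cm² in RPMI 1640, pH 7.4, with 10% FBS, 2 mM L-glutamine and penicillin–streptomycin, at 37 °C in 5% CO₂. After 24 h, treated for 24 h at 1 and 3 µM. Floating and trypsinised adherent cells pooled, PBS-washed, and DNA content analysed by flow cytometry.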

[38] = target: Vascular endothelial growth factor receptor 2 (Homo sapiens, UniProt P35968); experiment: Inhibition of VEGFR2 by scintillation proximity assay
[39] = Inhibition of STK2 by scintillation proximity assay
[40] = target: Tyrosine-protein kinase ABL1 (Homo sapiens, UniProt P00519); experiment: Inhibition of c-ABL by scintillation proximity assay
[41] = target: Hepatocyte growth factor receptor (Homo sapiens, UniProt P08581)
[42] = Inhibition of CK2 by scintillation proximity assay
[43] = Inhibition of NIM by scintillation proximity assay
A2780 [44] = experiment: Antiproliferative activity against human A2780 cells after 72 hrs by CellTiter-Glo luminescence assay; details: A2780, 72 h
[45] = target: Mast/stem cell growth factor receptor Kit (Homo sapiens, UniProt P10721); experiment: Inhibition of cKit by scintillation proximity assay
A2780 [46] = experiment: Cell cycle arrest in human A2780 cells assessed as accumulation at G0/G1 phase at 3 uM after 24 hrs by FACS analysis; format: functional; summary of the method: as §3
[47] = target: Serine/threonine-protein kinase PLK2 (Homo sapiens, UniProt Q9NYY3); experiment: Inhibition of PLK2 by scintillation proximity assay
A2780 [48] = experiment: Cell cycle arrest in human A2780 cells assessed as accumulation at S phase at 3 uM after 24 hrs by FACS analysis; format: functional; summary of the method: as §3
Insulin receptor = Insulin receptor (Homo sapiens, UniProt P06213); experiment: Inhibition of IR by scintillation proximity assay
[49] = target: Cyclin-dependent kinase 2/cyclin A (Homo sapiens, UniProt P24941); experiment: Inhibition of human CDK2/cyclin A expressed in Escherichia coli BL21 by scintillation proximity assay
A2780 [50] = experiment: Inhibition of cellular DNA synthesis in human A2780 cells assessed as BrdU incorporation into nuclear DNA at 3 uM after 24 hrs by Hoechst 33342 staining-based microscopic analysis; format: functional; design: scale not given: the % may be the effect or the level left
Summary of the method: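 A2780 human ovarian adenocarcinoma cells were seeded at 25000 cells/cm² in RPMI 1640 pH 7.4 with 10% FBS, 2 mM L-glutamine and penicillin–streptomycin. They were kept at 37 °C in 5% CO₂. After 24 h they were exposed to compound for 24 h. Floating and adherent cells were harvested with trypsin/EDTA, washed in PBS, and split for flow cytometry, immunoblot and BrdU incorporation.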

[51] = target: Proto-oncogene tyrosine-protein kinase receptor Ret (Homo sapiens, UniProt P07949); experiment: Inhibition of RET by scintillation proximity assay
[52] = target: Mitogen-activated protein kinase 1 (Homo sapiens, UniProt P28482); experiment: Inhibition of ERK2

SMILES: CC(C)CC(=O)Nc1[nH]nc2c1CN(C(=O)C1CCN(C)CC1)C2(C)C [PHA-793887]
- IC50 (Aurora kinase B): > 10 µM
- IC50 [1]: > 10 µM
- IC50 [2]: > 10 µM
- Cmax [3]: 36.5 µM
- IC50 [4]: 0.06 µM
- IC50 (Aurora kinase A): > 10 µM
- IC50 [5]: > 10 µM
- IC50 [6]: 0.005 µM
- IC50 [7]: > 10 µM
- fraction unbound [8]: 0.46
- IC50 [9]: > 10 µM
- IC50 [10]: > 10 µM
- IC50 [11]: > 10 µM
- IC50 [12]: > 10 µM
- IC50 [13]: > 10 µM
- IC50 [14]: 0.01 µM
- IC50 [15]: 0.062 µM
- solubility [16]: > 225 µM
- IC50 [17]: > 10 µM
- IC50 [18]: > 10 µM
- IC50 [19]: > 10 µM
- IC50 [20]: > 10 µM
- IC50 [21]: > 10 µM
- clearance [22]: 23.9 mL/min/kg
- half-life [23]: 4.1 h
- solubility [24]: 10000 µg/mL (≈ 27.7 mM)
- Activity (Mus musculus [25]): < 10%
- Vd [26]: 1.36 L/kg
- IC50 [27]: > 10 µM
- activity at 10 µM (CYP3A4): 91%
- Activity (Mus musculus [28]): Non-toxic
- IC50 [29]: > 10 µM
- IC50 [30]: > 10 µM
- IC50 [31]: > 10 µM
- IC50 [32]: 0.079 µM
- AUC [33]: 19.2 µM·h

SMILES: CC(C)(C)C(=O)N1Cc2c(NC(=O)c3cc(F)cc(F)c3)n[nH]c2C1(C)C
- IC50 (Aurora kinase B): > 10 µM
- IC50 [34]: > 10 µM
- IC50 [1]: > 10 µM
- IC50 [35]: > 10 µM
- IC50 [2]: > 10 µM
- IC50 [36]: 0.09 µM
- IC50 [4]: 0.45 µM
- Activity (A2780 [37]): 26%
- IC50 (Aurora kinase A): > 10 µM
- IC50 [5]: > 10 µM
- IC50 [6]: 0.14 µM
- IC50 [7]: > 10 µM
- IC50 [9]: > 10 µM
- IC50 [10]: > 10 µM
- IC50 [11]: > 10 µM
- IC50 [38]: > 10 µM
- IC50 [12]: > 10 µM
- IC50 [13]: > 10 µM
- IC50 [39]: > 10 µM
- IC50 [40]: > 10 µM
- IC50 [41]: > 10 µM
- solubility [16]: 186 µM (≈ 70 µg/mL)
- IC50 [42]: > 10 µM
- IC50 [43]: > 10 µM
- IC50 (A2780 [44]): 0.31 µM
- IC50 [17]: > 10 µM
- IC50 [45]: > 10 µM
- IC50 [18]: > 10 µM
- Activity (A2780 [46]): 22%
- IC50 [20]: > 10 µM
- IC50 [21]: > 10 µM
- IC50 [47]: > 10 µM
- Activity (A2780 [48]): -52%
- solubility [24]: 3400 µg/mL (≈ 9.03 mM)
- IC50 [27]: > 10 µM
- IC50 (Insulin receptor): > 10 µM
- IC50 [49]: 0.06 µM
- Activity (A2780 [50]): -96%
- IC50 [51]: > 10 µM
- IC50 [29]: > 10 µM
- IC50 [30]: > 10 µM
- IC50 [31]: > 10 µM
- IC50 [32]: 3.63 µM
- IC50 [52]: > 10 µM
